This is an account of results in PubChem BioAssay.

A short description of experiment [1]: inhibitors of TNFa-induced NFkB p65 translocation, primary screen, imaging, HUVEC, MLSMR starter and 10KST1 sets (AID 438;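 active means inhibition above 20% together with a positive visual image hit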;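 further: compound added about 3h40 before a 20 min TNFalpha stimulation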;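 on inhibition: signal is the nuclear over cytoplasmic p65 intensity ratio per well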). To be noted: HUVEC TNFa-induced p65 nuclear translocation; cell count: measured here: nuclei count (cytotoxicity indicator), at 2.08 µM; inhibition: at 2 µM, stronger effect = higher value, 0% TNFa-plus-vehicle, 100% no-TNFa wells.
Experiment [2] can be described thus: endothelial E-selectin expression blockers – imaging, HUVEC, immunofluorescence, MLSMR starter and 10KST1 sets, primary screen (AID 487).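 On inhibition: signal is fraction of cell area covered by stained E-selectin grains.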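 On nuclei count: 100% = median nuclei count of all wells on the same plate.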 To be noted: HUVEC TNFalpha-induced E-selectin immunofluorescence imaging, at 2 µM; inhibition: stronger effect = higher value; nuclei count: measured here: cell number, toxicity.
Experiment [3] can be described thus: Primary imaging screen for DUSP6 inhibitors that restore phospho-Erk in transfected HeLa cells, chemical complementation (AID 609;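 active means compounds giving at least 50% inhibition in the cell-based MKP-3 phosphatase rescue imaging test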;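 on inhibition: phospho-Erk level distribution per well compared with pooled transfected vehicle control wells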). To be noted: HeLa MKP-3 transfected, phospho-Erk imaging KS statistic, at 10 µM, cells stimulated with TPA for 15 min.
In experiment [4] the target is Dual specificity protein phosphatase 6 (Homo sapiens) (UniProt Q16828). The description is as above. To be noted: HeLa MKP-3 transfected, phospho-Erk imaging KS statistic; at 10 µM; stronger effect = higher value; cells stimulated with TPA for 15 min.
Sequence of Dual specificity protein phosphatase 6 (Homo sapiens) (Q16828 whole entry, looked up): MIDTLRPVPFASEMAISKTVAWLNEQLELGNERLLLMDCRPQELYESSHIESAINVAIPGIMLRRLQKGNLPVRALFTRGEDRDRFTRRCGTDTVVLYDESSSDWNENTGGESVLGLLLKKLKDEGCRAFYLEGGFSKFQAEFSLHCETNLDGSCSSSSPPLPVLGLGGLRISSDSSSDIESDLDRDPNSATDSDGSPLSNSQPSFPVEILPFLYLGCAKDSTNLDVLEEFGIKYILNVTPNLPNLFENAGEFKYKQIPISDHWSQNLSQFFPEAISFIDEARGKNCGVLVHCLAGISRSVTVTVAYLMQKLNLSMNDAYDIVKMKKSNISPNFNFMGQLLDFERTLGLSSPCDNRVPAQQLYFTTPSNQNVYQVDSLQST
The target of experiment [5] is Voltage-gated potassium channel subunit beta-2 (Rattus norvegicus) (UniProt P62483). The experiment in a line: inhibitors of rat Kvbeta2 reductase activity – biochemical, NADPH fluorescence, primary screen (AID 622;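 active means fluorescence slope higher than the sample average by over 3 SD, cut at about -0.22 in these data, passing the limit was not always enough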;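 further: slope of raw intensity against log time taken from 70 to 1610 s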). As to conditions: recombinant KvBeta, 4-cyanobenzaldehyde reduction, at 10 µM, stronger effect = higher value.
Sequence of Voltage-gated potassium channel subunit beta-2 (Rattus norvegicus) (P62483 whole entry, looked up): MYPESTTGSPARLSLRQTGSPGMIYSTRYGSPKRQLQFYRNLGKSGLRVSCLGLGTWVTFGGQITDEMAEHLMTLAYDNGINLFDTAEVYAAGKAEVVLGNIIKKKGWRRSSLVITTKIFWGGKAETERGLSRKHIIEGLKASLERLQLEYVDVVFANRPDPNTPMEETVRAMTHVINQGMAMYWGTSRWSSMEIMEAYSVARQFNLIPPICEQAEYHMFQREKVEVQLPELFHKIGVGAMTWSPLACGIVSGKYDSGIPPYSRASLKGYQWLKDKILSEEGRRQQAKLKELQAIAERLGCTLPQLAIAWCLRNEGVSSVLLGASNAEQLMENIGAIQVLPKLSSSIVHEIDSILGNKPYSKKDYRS
Experiment [6] has the same target. Nature of the experiment: enhancers of rat Kvbeta2 NADPH turnover – biochemical, NADPH fluorescence, primary screen (AID 623;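 active means NADPH fluorescence slope more negative than the mean of all samples by about 3 SD, 99.7% confidence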;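 further: fluorescence intensity change per second fitted from 20 to 320 s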). As to conditions: Recombinant KvBeta, NADPH fluorescence decrease slope, 10 min; at 10 µM; stronger effect = lower value.
Experiment [7] concerns the target Alpha-2C adrenergic receptor (Homo sapiens) (UniProt P18825). Nature of the experiment: compounds altering alpha2C-coupled GIRK flux – cell-based, HEK293 alpha2C/GIRK1/2, thallium flux, primary screen (AID 624;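 active means fluorescence slope after compound addition differing from the mean of all screened samples at 99.7% confidence, in either direction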;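 further: slope of fluorescence ratio to pre-addition baseline per second over 15 to 24 s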). To be noted: thallium flux BTC fluorescence, at 10 µM, actives lie on both sides.
Experiment [8] can be described thus: inhibitors of larval lipid processing in zebrafish, primary screen, whole organism, PED6 fluorescence, gall bladder and intestine (AID 686;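 active means a full or partial loss of lipid-probe fluorescence in the fish gall bladder, intestine or both, judged by eye; inactive means no fluorescence loss, or compound toxic to the fish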;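 further: larvae 5 to 7 days old with five fish per well; signal comes from phospholipase A2 cleavage of quenched PED6 carried via bile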). To be noted: Zebrafish larvae PED6 lipid processing, fluorescence scoring; screened at 20 µM (by protocol). The method, boiled down:
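Incubation: overnight exposure of larvae to compound plus PED6 / Test system: live zebrafish larvae aged 5-7 days, whole organism / Amount: 5 larvae per well / Read-out basis: visual per-well fluorescence inhibition score / Signal: visual fluorescence microscopy scoring of gall bladder, gut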

A short description of experiment [9]: loss of swimming-algae plug formation – whole organism, Chlamydomonas reinhardtii, WT vs cilia-less mutant, absorbance, 96-well, primary screen (AID 463189;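 active means inhibition at or above 50% relative to wild type and mutant plate controls; inactive means inhibition below 50%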;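 further: 0% = wild type cc124 cells in DMSO and 100% = ciliumless bld1 mutant cells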). To be noted: Chlamydomonas reinhardtii gravitaxis, OD600 absorbance, 2 days; at 10 µM; stronger effect = higher value.
Setting [10] is: measured here: cell density z-score.
Setting [11] is: measured here: nuclear c-Myc green intensity z-score.
Setting [12] is: measured here: nuclear pErk red intensity z-score, stronger effect = higher value.

The structures appear in SMILES notation. Activity calls are given as the source filed them.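 How the source made its calls, unless noted: active means visually confirmed hit in the image check and inhibition above 20%; inconclusive means visually confirmed hit but inhibition not above 20%; inactive means no visual hit in the image check.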

Sequence of Alpha-2C adrenergic receptor (Homo sapiens) (P18825 whole entry, looked up): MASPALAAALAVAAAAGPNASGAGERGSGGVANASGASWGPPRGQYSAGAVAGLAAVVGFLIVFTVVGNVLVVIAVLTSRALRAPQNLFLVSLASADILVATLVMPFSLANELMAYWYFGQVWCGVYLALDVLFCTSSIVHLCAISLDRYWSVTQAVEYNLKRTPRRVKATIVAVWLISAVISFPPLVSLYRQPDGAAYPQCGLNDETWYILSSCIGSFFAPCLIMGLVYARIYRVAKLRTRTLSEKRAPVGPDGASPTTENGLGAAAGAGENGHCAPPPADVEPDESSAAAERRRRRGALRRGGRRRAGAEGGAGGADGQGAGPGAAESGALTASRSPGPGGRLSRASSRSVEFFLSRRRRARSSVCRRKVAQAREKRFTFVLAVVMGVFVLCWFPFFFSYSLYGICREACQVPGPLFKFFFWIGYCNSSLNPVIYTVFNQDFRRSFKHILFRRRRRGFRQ

Regarding `COc1ccc(/C=N/n2cncn2)cc1COc1ccc(NC(C)=O)cc1`, the cell count in experiment [1] is 307. The inhibition (as a rule, the change of the read-out against control, counted positive when it falls) in experiment [1] was -11.9% (inactive); in experiment [2], -81.9% (inactive); in [4] it was 24.3% (inactive); in experiment [9] it was -6.96% (inactive). Besides, in [2], the nuclei count was 99.2%. Also, the z-score is 1.57 in [3] (setting [10]), 0.491 in experiment [3] (setting [11]) and -0.528 in experiment [3] (setting [12]). For the same compound, the fluorescence slope in experiment [5] is -0.402 (inactive). Further, the NADPH fluorescence slope in experiment [6] was 3.3e-05 (inactive). Moreover, the slope in experiment [7] was 0.00513 (inactive). Moreover, the outcome in [8] was inactive.

Regarding `CCOc1ccc(-n2c(SCc3ccc(C#N)cc3)nnc2-c2cccnc2)cc1`, the cell count in experiment [1] worked out at 343. Besides, the inhibition in experiment [1] is -6% (inactive); in experiment [2], 6.3% (inactive); in [4], 13.4% (inactive); in [9] it was -11.3% (inactive). Also, the nuclei count in experiment [2] is 157%. In addition, the z-score is 0.958 in [3] (setting [10]), -0.128 in [3] (setting [11]) and 0.447 in [3] (setting [12]). Besides, the fluorescence slope in experiment [5] is -0.421 (inactive). The NADPH fluorescence slope in experiment [6] is -0.00013 (inactive). Also, the slope in experiment [7] is 0.00481 (inactive). Besides, the compound was called inactive in [8].

In the case of `COc1cccc(-c2nn3c(-c4ccccn4)nnc3s2)c1`, the cell count in experiment [1] worked out at 630. For the same compound, the inhibition in experiment [1] is -8% (inactive); in [2], -117% (inactive); in [4], 15.5% (inactive); in experiment [9], 65.3% (active). This compound also gave a nuclei count in experiment [2] of 150%. Moreover, the z-score in [3] (setting [10]) was 0.488; in experiment [3] (setting [11]), -0.624; in [3] (setting [12]) it was -0.933. Besides, the fluorescence slope in experiment [5] is -0.454 (inactive). Also, the NADPH fluorescence slope in experiment [6] was -0.000157 (inactive). Moreover, the slope in experiment [7] is 0.00706 (inactive). Also, the compound was called inactive in experiment [8].

`O=C1c2ccccc2C(=O)C1c1ccc2ccccc2n1`: in [1], the cell count was 336. Also, the inhibition was -17.4% (inactive) in [1], -56% (inactive) in experiment [2], -7.28% (inactive) in experiment [4] and -14.2% (inactive) in experiment [9]. In experiment [2], this compound registered a nuclei count of 109%. In addition, the z-score in [3] (setting [10]) is -0.111; in [3] (setting [11]), -0.223; in experiment [3] (setting [12]), 0.575. Further, the fluorescence slope in experiment [5] was -0.43 (inactive). For the same compound, in experiment [6], the NADPH fluorescence slope was -2.4e-05 (inactive). In [7], the slope is 0.00379 (inactive). Besides, in experiment [8], the compound was classed as inactive.

In the case of `C#CCSC1=C(C#N)C(c2cccs2)C(C(=O)OCC)=C(C)N1` (centres undefined), the cell count in experiment [1] stood at 674. The inhibition in experiment [1] is -1.7% (inactive); in experiment [2], -59.4% (inactive); in experiment [4] it was -7.28% (inactive); in [9], -6.51% (inactive). The same compound registered a nuclei count in [2] of 167%. Also, the z-score in experiment [3] (setting [10]) was -0.719; in experiment [3] (setting [11]) it was 0.591; in experiment [3] (setting [12]), 0.242. The fluorescence slope in [5] is -0.417 (inactive). Further, the NADPH fluorescence slope in experiment [6] was 4.3e-06 (inactive). In experiment [7], the slope is 0.00405 (inactive). For the same compound, in experiment [8], the compound was classed as inactive.

Turning to `CCCCn1c(O)c(C=NCCCN(C)C)c(=O)[nH]c1=O`, in experiment [1], the cell count came out at 445. Besides, the inhibition was 4.1% (inactive) in experiment [1], -38.4% (inactive) in experiment [2], 4.25% (inactive) in experiment [4] and 10.3% (inactive) in experiment [9]. In [2], this compound returned a nuclei count of 117%. In addition, the results for the z-score in [3] (setting [10]), in experiment [3] (setting [11]) and in experiment [3] (setting [12]) were 1.16, -1.01 and -0.649, respectively. Moreover, the fluorescence slope in experiment [5] was -0.44 (inactive). In [6], the NADPH fluorescence slope was 2.3e-06 (inactive). Besides, the slope in experiment [7] is 0.0074 (inactive). Also, the outcome in experiment [8] was inactive.

In the case of `CC1(C)Cc2c(C#N)c(NCC3CCCO3)nc(-c3ccco3)c2CO1` (centres undefined), in [1], the cell count came out at 508. In addition, the inhibition in experiment [1] was -1.3% (inactive); in experiment [2], -83% (inactive); in experiment [4], 11.9% (inactive); in experiment [9], 1.27% (inactive). Also, the nuclei count in experiment [2] turned out to be 123%. The z-score in experiment [3] (setting [10]) was -1.04; in [3] (setting [11]), 1.4; in experiment [3] (setting [12]) it was -1.27. Also, the fluorescence slope in experiment [5] was -0.337 (inactive). Besides, in experiment [6], the NADPH fluorescence slope is 1e-05 (inactive). For the same compound, in [7], the slope is 0.00551 (inactive). In [8], the result was inactive.

On to `c1cc(-c2nnc3sc(C4CCCCC4)nn23)ccn1`, for which the cell count in [1] amounted to 660. The inhibition is -3% (inactive) in experiment [1], -26.6% (inactive) in experiment [2], -7.86% (inactive) in [4] and 70.8% (active) in [9]. In experiment [2], the nuclei count came out at 150%. Moreover, the z-score in experiment [3] (setting [10]) was 0.217; in experiment [3] (setting [11]), -0.0752; in experiment [3] (setting [12]), 0.0462. Also, the fluorescence slope in experiment [5] is -0.419 (inactive). The NADPH fluorescence slope in [6] is -0.00016 (inactive). Besides, in [7], the slope was 0.00483 (inactive). The outcome in experiment [8] was inactive.
